According to ChEMBL document CHEMBL1933013, “Synthesis, SAR, and preliminary mechanistic evaluation of novel antiproliferative N⁶,5'-bis-ureido- and 5'-carbamoyl-N⁶-ureidoadenosine derivatives” (Bioorg Med Chem, 2012):
≈ marks a conversion by molar mass, not a printed value. Calls of active or inactive are those of the source. The rule behind the calls is not given here.

Tests used:
[1] = system: L1210; assay: Antiproliferative activity against mouse L1210 cells after 48 hrs; assay type: functional, cell-based; conditions: L1210, 48 h
Outline: (§1)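 Cells in growth medium grown with variable compound concentrations at 37 °C in humidified CO2-controlled atmosphere; incubation 48 h for L1210 and FM3A, 72 h for CEM, 96 h for HeLa. Cell number counted by Coulter counter; IC50 = concentration inhibiting proliferation by 50%.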

[2] = system: FM3A; assay: Antiproliferative activity against mouse FM3A cells after 48 hrs; assay type: functional, cell-based; outline: as §1
[3] = system: CCRF-CEM; assay: Antiproliferative activity against human CEM cells after 72 hrs; assay type: cell-based; outline: as §1
[4] = system: HeLa; assay: Antiproliferative activity against human HeLa cells after 96 hrs; assay type: functional, cell-based; outline: as §1
[5] = target: T1, Bone morphogenetic protein receptor type-1B (Homo sapiens, UniProt O00238); assay: Inhibition of BMPR1B at 10 uM after 1 hr by competitive binding assay
Outline: (§2)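 Single-dose competitive binding at 10 μM against immobilized ATP-site ligands (DiscoveRx): phage-tagged or HEK-293-expressed DNA-tagged kinase with ligand-loaded streptavidin magnetic beads in 20% SeaBlock, 0.17× PBS, 0.05% Tween 20, 6 mM DTT, 1 h room temperature with shaking. Beads washed, eluted with 0.5 μM free ligand for 30 min; bound kinase quantified by qPCR as % binding inhibition.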

[6] = target: Receptor-type tyrosine-protein kinase FLT3 (Homo sapiens) (UniProt P36888); assay: Inhibition of FLT-3 kinase at 10 uM after 1 hr by competitive binding assay; outline: as §2
[7] = target: Ribosomal protein S6 kinase alpha-1 (Homo sapiens) (UniProt Q15418); assay: Inhibition of RPS6KA1 kinase at 10 uM after 1 hr by competitive binding assay; outline: as §2
[8] = target: Casein kinase I isoform gamma-2 (Homo sapiens) (UniProt P78368); assay: Inhibition of CSNK1G2 at 10 uM after 1 hr by competitive binding assay; outline: as §2
[9] = target: Inhibitor of nuclear factor kappa-B kinase subunit alpha (Homo sapiens) (UniProt O15111); assay: Inhibition of IKKalpha at 10 uM after 1 hr by competitive binding assay; outline: as §2
[10] = target: Tyrosine-protein kinase BTK (Homo sapiens) (UniProt Q06187); assay: Inhibition of BTK at 10 uM after 1 hr by competitive binding assay; outline: as §2
[11] = target: Serine/threonine-protein kinase PAK 3 (Homo sapiens) (UniProt O75914); assay: Inhibition of PAK3 at 10 uM after 1 hr by competitive binding assay; outline: as §2
[12] = target: Casein kinase II subunit alpha' (Homo sapiens) (UniProt P19784); assay: Inhibition of CSNK2A2 at 10 uM after 1 hr by competitive binding assay; outline: as §2
[13] = target: Non-receptor tyrosine-protein kinase TYK2 (Homo sapiens) (UniProt P29597); assay: Inhibition of TYK2 at 10 uM after 1 hr by competitive binding assay; outline: as §2
[14] = target: MAP/microtubule affinity-regulating kinase 3 (Homo sapiens) (UniProt P27448); assay: Inhibition of MARK3 at 10 uM after 1 hr by competitive binding assay
[15] = target: Myosin light chain kinase (Homo sapiens) (UniProt Q32MK0); assay: Inhibition of MYLK3 at 10 uM after 1 hr by competitive binding assay; outline: as §2
[16] = target: Serine/threonine-protein kinase DCLK1 (Homo sapiens) (UniProt O15075); assay: Inhibition of DCLK1 at 10 uM after 1 hr by competitive binding assay; outline: as §2
[17] = target: NT-3 growth factor receptor (Homo sapiens) (UniProt Q16288); assay: Inhibition of NTRK3 at 10 uM after 1 hr by competitive binding assay; outline: as §2
[18] = target: Myosin light chain kinase family member 4 (Homo sapiens) (UniProt Q86YV6); assay: Inhibition of MYLK4 at 10 uM after 1 hr by competitive binding assay; outline: as §2
[19] = target: Protein kinase C epsilon type (Homo sapiens) (UniProt Q02156); assay: Inhibition of PRKCE at 10 uM after 1 hr by competitive binding assay; outline: as §2
[20] = target: Mitogen-activated protein kinase 11 (Homo sapiens) (UniProt Q15759); assay: Inhibition of MAPK11 at 10 uM after 1 hr by competitive binding assay; outline: as §2
[21] = target: MAP kinase-interacting serine/threonine-protein kinase 2 (Homo sapiens) (UniProt Q9HBH9); assay: Inhibition of MKNK2 at 10 uM after 1 hr by competitive binding assay; outline: as §2
[22] = target: Tyrosine-protein kinase Tec (Homo sapiens) (UniProt P42680); assay: Inhibition of TEC at 10 uM after 1 hr by competitive binding assay; outline: as §2
[23] = target: Receptor tyrosine-protein kinase erbB-2 (Homo sapiens) (UniProt P04626); assay: Inhibition of ErbB2 at 10 uM after 1 hr by competitive binding assay; outline: as §2
[24] = target: Serine/threonine-protein kinase Nek2 (Homo sapiens) (UniProt P51955); assay: Inhibition of NEK2 at 10 uM after 1 hr by competitive binding assay; outline: as §2
[25] = target: Tyrosine-protein kinase Blk (Homo sapiens) (UniProt P51451); assay: Inhibition of Blk at 10 uM after 1 hr by competitive binding assay; outline: as §2
[26] = target: Epidermal growth factor receptor (Homo sapiens) (UniProt P00533); assay: Inhibition of EGFR at 10 uM after 1 hr by competitive binding assay; outline: as §2
[27] = target: Tyrosine-protein kinase ABL1 (Homo sapiens) (UniProt P00519); assay: Inhibition of ABL1 at 10 uM after 1 hr by competitive binding assay; outline: as §2
[28] = target: Homeodomain-interacting protein kinase 1 (Homo sapiens) (UniProt Q86Z02); assay: Inhibition of HIPK1 at 10 uM after 1 hr by competitive binding assay; outline: as §2
[29] = target: T1, Bone morphogenetic protein receptor type-1B; assay: Binding affinity to BMPR1B by multi dose competitive binding assay
[30] = target: T1, Bone morphogenetic protein receptor type-1B; assay: Binding affinity to BMPR1B at >30 uM by multi dose competitive binding assay
[31] = Antiproliferative activity against human NCI60 cells; assay type: functional, cell-based

SMILES	IC50 [1] [µg/mL]	IC50 [3] [µg/mL]	IC50 [4] [µg/mL]	IC50 [2] [µg/mL]	other results
CNC(=O)OC[C@H]1O[C@@H](n2cnc3c(NC(=O)Nc4cccc(I)c4)ncnc32)[C@H](O[Si](C)(C)C(C)(C)C)[C@@H]1O[Si](C)(C)C(C)(C)C	> 200	> 200	> 200	> 200	
CCOC(=O)C[C@H]1[C@@H](O[Si](C)(C)C(C)(C)C)[C@H](n2cnc3c(NC(=O)Nc4ccccc4)ncnc32)O[C@@H]1CNC(=O)NC					inhibition [5]: 47%; inhibition [6]: 31%; inhibition [7]: 40%; inhibition [8]: 38%; inhibition [9]: 37%; inhibition [10]: 35%; inhibition [11]: 33%; inhibition [12]: 31%; inhibition [13]: 31%; inhibition [14]: 34%
CNC(=O)OC[C@H]1O[C@@H](n2cnc3c(NC(=O)Nc4ccc(OC)cc4)ncnc32)[C@H](O[Si](C)(C)C(C)(C)C)[C@@H]1O[Si](C)(C)C(C)(C)C	> 200	> 200	≥ 200	> 200	
CNC(=O)OC[C@H]1O[C@@H](n2cnc3c(NC(=O)NC4CCCCC4)ncnc32)[C@H](O[Si](C)(C)C(C)(C)C)[C@@H]1O[Si](C)(C)C(C)(C)C	74 (≈ 109 µM)	175 (≈ 258 µM)	69 (≈ 102 µM)	> 200	
CCCNC(=O)Nc1ncnc2c1ncn2[C@@H]1O[C@H](CNC(=O)NC)[C@@H](O[Si](C)(C)C(C)(C)C)[C@H]1O[Si](C)(C)C(C)(C)C	3.9 (≈ 6.12 µM)	4.4 (≈ 6.91 µM)	3.3 (≈ 5.18 µM)	4.7 (≈ 7.38 µM)	
CNC(=O)NC[C@H]1O[C@@H](n2cnc3c(NC(=O)Nc4ccccc4)ncnc32)[C@H](O)[C@@H]1O					inhibition [5]: 45%; inhibition [15]: 43%; inhibition [16]: 41%; inhibition [17]: 40%; inhibition [18]: 38%; inhibition [19]: 38%; inhibition [20]: 37%; inhibition [21]: 37%; inhibition [22]: 37%; inhibition [23]: 35%; inhibition [6]: 33%; inhibition [24]: 33%; inhibition [25]: 32%; inhibition [26]: 31%; inhibition [27]: 30%; inhibition [28]: 30%; Kd [29]: 11.5 µM
CNC(=O)NC[C@H]1O[C@@H](n2cnc3c(NC(=O)NCc4ccccc4)ncnc32)[C@H](O[Si](C)(C)C(C)(C)C)[C@@H]1O[Si](C)(C)C(C)(C)C	4.6 (≈ 6.72 µM)	8.3 (≈ 12.1 µM)	3.8 (≈ 5.55 µM)	9.2 (≈ 13.4 µM)	
CCCCCCNC(=O)Nc1ncnc2c1ncn2[C@@H]1O[C@H](COC(=O)NC)[C@@H](O[Si](C)(C)C(C)(C)C)[C@H]1O[Si](C)(C)C(C)(C)C	> 200	175 (≈ 257 µM)	88 (≈ 129 µM)	> 200	
CNC(=O)OC[C@H]1O[C@@H](n2cnc3c(NC(=O)NCc4ccccc4)ncnc32)[C@H](O[Si](C)(C)C(C)(C)C)[C@@H]1O[Si](C)(C)C(C)(C)C	101 (≈ 147 µM)	> 200	23 (≈ 33.5 µM)	> 200	
CNC(=O)OC[C@H]1O[C@@H](n2cnc3c(NC(=O)Nc4ccc([N+](=O)[O-])cc4)ncnc32)[C@H](O[Si](C)(C)C(C)(C)C)[C@@H]1O[Si](C)(C)C(C)(C)C	7.7 (≈ 10.7 µM)	15 (≈ 20.9 µM)	1.5 (≈ 2.09 µM)	24 (≈ 33.5 µM)	
CNC(=O)OC[C@H]1O[C@@H](n2cnc3c(NC(=O)Nc4ccccc4)ncnc32)[C@H](O[Si](C)(C)C(C)(C)C)[C@@H]1O[Si](C)(C)C(C)(C)C	160 (≈ 238 µM)	> 200	≥ 200	> 200	
CCCNC(=O)Nc1ncnc2c1ncn2[C@@H]1O[C@H](COC(=O)NC)[C@@H](O[Si](C)(C)C(C)(C)C)[C@H]1O[Si](C)(C)C(C)(C)C	18 (≈ 28.2 µM)	59 (≈ 92.5 µM)	55 (≈ 86.2 µM)	23 (≈ 36.1 µM)	
CNC(=O)NC[C@H]1O[C@@H](n2cnc3c(NC(=O)NC4CCCCC4)ncnc32)[C@H](O[Si](C)(C)C(C)(C)C)[C@@H]1O[Si](C)(C)C(C)(C)C	20 (≈ 29.5 µM)	5.2 (≈ 7.68 µM)	11 (≈ 16.2 µM)	8.4 (≈ 12.4 µM)	
CCCCCCNC(=O)Nc1ncnc2c1ncn2[C@@H]1O[C@H](CNC(=O)NC)[C@@H](O[Si](C)(C)C(C)(C)C)[C@H]1O[Si](C)(C)C(C)(C)C	74 (≈ 109 µM)	68 (≈ 100 µM)	74 (≈ 109 µM)		
CNC(=O)OC[C@H]1O[C@@H](n2cnc3c(NC(=O)Nc4ccc(Cl)cc4)ncnc32)[C@H](O[Si](C)(C)C(C)(C)C)[C@@H]1O[Si](C)(C)C(C)(C)C	> 200	> 200	> 200	> 200	

Further lines, with some results ahead:

IC50 [1] [µg/mL]	IC50 [3] [µg/mL]	IC50 [4] [µg/mL]	SMILES	IC50 [2] [µg/mL]	other results
3.8 (≈ 5.66 µM)	8.3 (≈ 12.4 µM)	3.2 (≈ 4.77 µM)	CNC(=O)NC[C@H]1O[C@@H](n2cnc3c(NC(=O)Nc4ccccc4)ncnc32)[C@H](O[Si](C)(C)C(C)(C)C)[C@@H]1O[Si](C)(C)C(C)(C)C	5.9 (≈ 8.79 µM)	Activity [30]: inactive; IC50 [31]: < 10 µM
43 (≈ 54 µM)	68 (≈ 85.3 µM)	18 (≈ 22.6 µM)	CNC(=O)NC[C@H]1O[C@@H](n2cnc3c(NC(=O)Nc4ccc(I)cc4)ncnc32)[C@H](O[Si](C)(C)C(C)(C)C)[C@@H]1O[Si](C)(C)C(C)(C)C		
3.8 (≈ 5.42 µM)	5.2 (≈ 7.42 µM)	2.6 (≈ 3.71 µM)	CNC(=O)NC[C@H]1O[C@@H](n2cnc3c(NC(=O)Nc4ccc(OC)cc4)ncnc32)[C@H](O[Si](C)(C)C(C)(C)C)[C@@H]1O[Si](C)(C)C(C)(C)C	5.8 (≈ 8.27 µM)	
≥ 200	> 200	> 200	CNC(=O)NC[C@H]1O[C@@H](n2cnc3c(NC(=O)Nc4ccc([N+](=O)[O-])cc4)ncnc32)[C@H](O[Si](C)(C)C(C)(C)C)[C@@H]1O[Si](C)(C)C(C)(C)C	> 200	
5.6 (≈ 7.94 µM)	14 (≈ 19.8 µM)	3.4 (≈ 4.82 µM)	CNC(=O)NC[C@H]1O[C@@H](n2cnc3c(NC(=O)Nc4ccc(Cl)cc4)ncnc32)[C@H](O[Si](C)(C)C(C)(C)C)[C@@H]1O[Si](C)(C)C(C)(C)C	33 (≈ 46.8 µM)	
> 200	≥ 200	143 (≈ 179 µM)	CNC(=O)OC[C@H]1O[C@@H](n2cnc3c(NC(=O)Nc4ccc(I)cc4)ncnc32)[C@H](O[Si](C)(C)C(C)(C)C)[C@@H]1O[Si](C)(C)C(C)(C)C	> 200	
38 (≈ 47.7 µM)	182 (≈ 228 µM)	21 (≈ 26.4 µM)	CNC(=O)NC[C@H]1O[C@@H](n2cnc3c(NC(=O)Nc4cccc(I)c4)ncnc32)[C@H](O[Si](C)(C)C(C)(C)C)[C@@H]1O[Si](C)(C)C(C)(C)C		
